pEC50: −log10 of the molar value. Active and inactive are the calls of the source. The calls are words filed in the database; no cut-off is given here.

Test [1] concerns the target T1, Adenosine receptor A1 (Homo sapiens) (UniProt P30542).
T1 sequence (whole entry): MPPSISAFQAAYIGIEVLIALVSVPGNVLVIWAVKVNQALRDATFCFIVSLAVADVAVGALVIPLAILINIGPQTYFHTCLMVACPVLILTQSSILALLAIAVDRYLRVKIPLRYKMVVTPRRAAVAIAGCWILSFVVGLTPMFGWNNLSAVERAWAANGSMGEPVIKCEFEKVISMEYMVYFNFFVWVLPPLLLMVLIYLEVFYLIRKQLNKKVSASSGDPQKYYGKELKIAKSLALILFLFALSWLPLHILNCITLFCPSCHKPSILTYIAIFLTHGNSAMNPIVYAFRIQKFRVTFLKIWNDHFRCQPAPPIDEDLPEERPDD
Description: AE activity is the ratio of specific binding at the end of dissociation to specific binding at the end of 120 min of equilibration at 50 uM concentration to Adenosine A1 receptor. The procedure, abridged:
(§1)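 Test agent from DMSO stock was added for 5 min. Dissociation was started with 8-CPT plus GTPγS and stopped after 10 min by glass-fibre filtration. Nonspecific binding (8-CPT/GTPγS, no agent) was subtracted. % = specific binding after dissociation ÷ after equilibration. Means of 2–3 experiments ±SEM.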

The target in test [2] is Adenosine receptor A2a (Homo sapiens) (UniProt P29274). The test can be described thus: Percent allosteric enhancer (AE) activity from ratio of specific binding to Adenosine A2A receptor at end of dissociation to that of 120 min of equilibration.
The target in test [3] is T2, Adenosine receptor A3 (Homo sapiens) (UniProt P0DMS8).
T2 sequence (whole entry): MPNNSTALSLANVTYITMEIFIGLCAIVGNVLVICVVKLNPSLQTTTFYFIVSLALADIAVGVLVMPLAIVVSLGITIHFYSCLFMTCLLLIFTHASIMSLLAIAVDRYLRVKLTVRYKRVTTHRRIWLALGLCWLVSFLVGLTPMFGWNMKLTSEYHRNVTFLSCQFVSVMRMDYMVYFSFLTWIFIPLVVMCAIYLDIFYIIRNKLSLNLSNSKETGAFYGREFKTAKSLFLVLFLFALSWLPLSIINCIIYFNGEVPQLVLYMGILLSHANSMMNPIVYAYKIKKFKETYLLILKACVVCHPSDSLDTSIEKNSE
Description: Percent allosteric enhancer (AE) activity from ratio of specific binding to Adenosine A3 receptor at end of dissociation to that of 120 min of equilibration.

The target in test [4] is T1, Adenosine receptor A1 (Homo sapiens). Description: AE activity is the ratio of specific binding at the end of dissociation to specific binding at the end of 120 min of equilibration at 5 uM concentration to Adenosine A1 receptor. The procedure, abridged: as §1
The target in a further test is T3, Adenosine receptor A1 (Homo sapiens, UniProt P30542).
T3 sequence (P30542 whole entry): T1 sequence (whole entry)
Description: Effective concentration against Adenosine A1 receptor.

The target in test [5] is T1, Adenosine receptor A1 (Homo sapiens). The test can be described thus: AE activity is the ratio of specific binding at the end of dissociation to specific binding at the end of 120 min of equilibration at 50 uM concentration to Adenosine A1 receptor; not significantly active. The procedure, abridged:
as §1

The target is the same in test [6]. The test can be described thus: AE activity is the ratio of specific binding at the end of dissociation to specific binding at the end of 120 min of equilibration at 5 uM concentration to Adenosine A1 receptor; not significantly active. The gist of the method: as §1

Sequence of Adenosine receptor A2a (Homo sapiens) (P29274 whole entry): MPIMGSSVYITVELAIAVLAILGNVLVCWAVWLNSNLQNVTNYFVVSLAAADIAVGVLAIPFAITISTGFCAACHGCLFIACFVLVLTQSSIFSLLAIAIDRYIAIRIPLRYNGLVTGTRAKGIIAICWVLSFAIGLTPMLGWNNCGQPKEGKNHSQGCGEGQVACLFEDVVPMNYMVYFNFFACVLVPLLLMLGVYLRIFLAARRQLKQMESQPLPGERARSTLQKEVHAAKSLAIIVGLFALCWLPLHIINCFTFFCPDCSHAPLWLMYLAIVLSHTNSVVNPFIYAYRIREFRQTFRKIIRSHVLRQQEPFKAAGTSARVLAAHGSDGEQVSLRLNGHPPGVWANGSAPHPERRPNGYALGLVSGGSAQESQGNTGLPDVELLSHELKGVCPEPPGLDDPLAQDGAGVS

As to `COc1ccc2c(c1)CCc1sc(N)nc1-2`, the AE activity in test [1] was 78%; in test [2] it was 18%; in test [3], 8%. As to `Nc1nc2c(s1)CCc1cc(OC(=O)c3ccccc3)ccc1-2`, in test [4], the AE activity was 54%. For `CC(=O)Oc1ccc2c(c1)CCc1sc(N)nc1-2`, the AE activity is 95% in test [1], 24% in test [2] and 30% in test [3].

Take `COc1ccc2c(c1)Cc1sc(N)nc1-2`: in test [1], the AE activity was found to be 66%. At Adenosine receptor A1, this compound showed a pEC50 of 4.30. On the same counts, the results for `Nc1nc2c(s1)Cc1c(OC(=O)C3CCCC3)cccc1-2` are 85% and 5.35. For `Cc1ccc2c(c1)-c1nc(N)sc1C2`, in that order: 72% and 5.38.

As for `COc1cc2c(c(OC)c1OC)Cc1sc(N)nc1-2`, the AE activity in test [4] came to 60%. On Adenosine receptor A1, this compound had a pEC50 of 4.77. Regarding `CC(=O)Oc1cccc2c1Cc1sc(N)nc1-2`, the AE activity in test [4] turned out to be 74%; in test [2] it was 19%; in test [3], 22%. With `Nc1nc2c(s1)CCc1ccccc1-2`, in test [1], the AE activity is 80%. The compound also gave a pEC50 at Adenosine receptor A1 of 4.77. As for `COc1cc2c(c(OC)c1OC)-c1nc(N)sc1C2`, the AE activity in test [1] is 24%.

Regarding `Nc1nc2c(s1)-c1ccccc1C2`, the AE activity result in test [5] was “inactive”. Same read-out and setting: for `Nc1nc2c(s1)Cc1cc(Br)ccc1-2` the value was “inactive”. For the compound `CCCCCOc1ccc2c(c1)CCc1sc(N)nc1-2`, in test [4], the AE activity was determined as 41%. With `Nc1nc2c(s1)CCc1cc(OC3C=CC=C3)ccc1-2`, the AE activity entry in test [6] is “inactive”. As to `Nc1nc2c(s1)COc1ccccc1-2`, the AE activity in test [1] turned out to be 62%. Consider `Nc1nc2c(s1)CCCc1ccccc1-2`, for which, in test [5], the AE activity result is “inactive”. For `Nc1nc2c(s1)Cc1ccccc1-2`, in test [1], the AE activity worked out at 91%. Besides, the pEC50 at Adenosine receptor A1 was 4.42. In the case of `COc1cc2c(cc1OC)-c1nc(N)sc1C2`, the AE activity in test [1] worked out at 78%; in test [2], 36%; in test [3] it was 29%.

On to `Cc1cccc2c1Cc1sc(N)nc1-2`, for which the AE activity in test [1] was determined as 81%. As for `Nc1nc2c(s1)CCCCC2`, the AE activity entry in test [5] is “inactive”. Same read-out and setting: next, `Nc1nc2c(s1)Cc1c(OC(=O)C3CCCCC3)cccc1-2`: “inactive”. Take `Nc1nc2c(s1)-c1ccccc1CC2`: the AE activity entry in test [5] was “inactive”. As to `CCCCCCCCOc1ccc2c(c1)CCc1sc(N)nc1-2`, the AE activity in test [4] was determined as 45%.

Take `Nc1nc2c(s1)CCCC2`: the AE activity in test [1] worked out at 19%.

As a reminder, the pEC50 is the negative decadic logarithm of the EC50, by convention in mol/L. Higher therefore signals a small EC50.

Values taken from ChEMBL document CHEMBL1135138, “2-Aminothiazoles: a new class of agonist allosteric enhancers of A(1) adenosine receptors” (Bioorg Med Chem Lett, 2002).
